Measured values pooled from the literature.
Organism: Klebsiella pneumoniae
Read-out: microbial growth

Compound	assay	system	conditions	MIC
NC1CCCCc2c1[nH]c1ccc(Br)cc21 (centres unmarked)	broth dilution	ATCC10031		16 µg/mL
CNC(C)C1CCC(N)C(OC2C(N)CC(N)C(OC3OCC(C)(O)C(NC)C3O)C2O)O1 (centres unmarked)	broth dilution	ATCC700603		0.31 µM
CC1=NN(CNc2ccc(C(=O)O)cc2)C(=O)C1=NNn1c(-c2ccccc2)nc2ccccc2c1=O	broth dilution		24 h	50.5 µM
C[C@@H](O)[C@H]1C(=O)N2C(C(=O)O)=C(S[C@@H]3CN[C@H](C(=O)N(C)C)C3)[C@H](C)[C@H]12	broth dilution	ATCC700603		0.63 µM
CN[C@@H]1[C@@H](O)[C@@H](O[C@@H]2[C@@H](O)[C@H](O[C@H]3OC(CNCCO)=CC[C@H]3N)[C@@H](N)C[C@H]2NC(=O)[C@@H](O)CCN)OC[C@]1(C)O				0.25 to 0.5 µg/mL
CCCCCCC#Cc1cncc(-c2nnc(SCc3ccc([N+](=O)[O-])cc3)n2C)c1				≥ 20 µg/mL
Cc1c(CN(C)C(=O)/C=C/c2cnc3c(c2)CC(CCN)C(=O)N3)oc2ccccc12.Cl (centres unmarked)	broth dilution	BAA2473		16 µg/mL
CN(C)[C@@H]1C(O)=C(C(N)=O)C(=O)[C@@]2(O)C(O)=C3C(=O)c4c(cc5ccc(CN6CC(F)(F)C6)cc5c4O)C[C@H]3C[C@@H]12	broth dilution	ATCC13883		32 µg/mL
C[C@H]1COc2c(N3CCN(C)CC3)c(F)cc3c(=O)c(C(=O)O)cn1c23	broth dilution	ATCC700603		0.16 µM
CO[C@H]1/C=C/O[C@@]2(C)Oc3c(C)c(O)c4c(O)c(c(/C=N/N5CCN(C)CC5)c(O)c4c3C2=O)NC(=O)/C(C)=C\C=C\[C@H](C)[C@H](O)[C@@H](C)[C@@H](O)[C@@H](C)[C@H](OC(C)=O)[C@@H]1C		ATCC13882		16 µg/mL
O=C1NN=C(N=Cc2ccccc2O)C1=NNn1c(-c2ccccc2)nc2ccccc2c1=O	broth dilution		24 h	55.4 µM
CN(C)[C@@H]1C(O)=C(C(N)=O)C(=O)[C@@]2(O)C(O)=C3C(=O)c4c(cc5ccc(-c6cccnc6)cc5c4O)C[C@H]3C[C@@H]12	broth dilution	ATCC13883		32 µg/mL
NC[C@H]1O[C@H](O[C@H]2[C@H](O)[C@@H](O[C@H]3O[C@H](CO)[C@@H](O)[C@H](N)[C@H]3O)[C@H](N)C[C@@H]2N)[C@H](N)C[C@@H]1O	broth dilution	ATCC700603		1.3 µM
O=C1NN=C(N=Cc2ccccc2)C1=NNn1c(-c2ccccc2)nc2ccccc2c1=O	broth dilution		24 h	114 µM
O=C1CN(/N=C/c2ccc([N+](=O)[O-])o2)C(=O)N1	broth dilution	ATCC700603		320 µM
O=C(O)c1cn(C2CC2)c2cc(N3CCNCC3)c(F)cc2c1=O		DSM30104		≤ 0.03 µg/mL
CC(C)(O/N=C(\C(=O)N[C@@H]1C(=O)N2C(C(=O)[O-])=C(C[n+]3ccccc3)CS[C@H]12)c1csc(N)n1)C(=O)O	broth dilution	ATCC10031	18 h	2 µg/mL
